How the values were obtained:
Format in all cases: functional, organism-based
[1] = tested on: Human immunodeficiency virus 2; experiment: Antiviral activity against wild type HIV2 in CBMCs
In short: (§1)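 Cord blood mononuclear cells were infected for 2 h with wild-type virus (HIV-1: subtype B clinical isolate 5512; HIV-2: isolates CBL-20, CBL-23, MVP-15132). Cells were plated onto fivefold drug dilutions (0.00064–10 μM) at 37°C, 5% CO₂, and refed with drug-containing medium on day 3. RT enzyme assay was run on day 7, and IC₅₀ fitted. Means of ≥2 independent experiments, each in duplicate.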

[2] = tested on: Human immunodeficiency virus 2; experiment: Antiviral activity against HIV2 isolate CBL20, CBL23, MVP15132 with 182L mutation in CBMCs
In short: (§2)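 PI-selected variants were obtained by weekly culture passage with escalating drug, 0.05 μM rising to 0.25–10 μM, and phenotyped at week 38. Cord blood mononuclear cells were infected for 2 h and plated onto fivefold drug dilutions from 0.00064 to 10 μM at 37°C, 5% CO₂. Cells were refed with drug on day 3. Day-7 culture-fluid RT activity gave IC50. Means come from at least two experiments, each in duplicate. Fold change is relative to wild-type virus.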

[3] = tested on: Human immunodeficiency virus 2; experiment: Antiviral activity against HIV2 isolate CBL20, CBL23, MVP15132 with 182F mutation in CBMCs; in short: as §2
[4] = tested on: Human immunodeficiency virus 2; experiment: Antiviral activity against HIV2 isolate CBL20, CBL23, MVP15132 with V62A and L99F mutation in CBMCs; in short: as §2
[5] = tested on: Human immunodeficiency virus 2; experiment: Antiviral activity against HIV2 isolate CBL20, CBL23, MVP15132 with 150V mutation in CBMCs; in short: as §2
[6] = tested on: Human immunodeficiency virus 2; experiment: Antiviral activity against HIV2 isolate CBL20, CBL23, MVP15132 with 154M mutation in CBMCs; in short: as §2
[7] = tested on: Human immunodeficiency virus 2; experiment: Antiviral activity against HIV2 isolate CBL20, CBL23, MVP15132 with […] and L90M mutation in CBMCs; in short: as §2
[8] = tested on: Human immunodeficiency virus 2; experiment: Antiviral activity against HIV2 isolate CBL20, CBL23, MVP15132 with […] and […] mutation in CBMCs; in short: as §2
[9] = tested on: Human immunodeficiency virus 2; experiment: Antiviral activity against HIV2 isolate CBL20, CBL23, MVP15132 with […] and L99F mutation in CBMCs; in short: as §2
[10] = tested on: Human immunodeficiency virus 1; experiment: Antiviral activity against wild type HIV1 in CBMCs; in short: as §1
[11] = tested on: Human immunodeficiency virus 1; experiment: Antiviral activity against HIV1 isolate 5512 with […] and M46L mutation in CBMCs; in short: as §2
[12] = tested on: Human immunodeficiency virus 1; experiment: Antiviral activity against HIV1 isolate 5512 with D30N, […] and […] mutation in CBMCs; in short: as §2
[13] = tested on: Human immunodeficiency virus 1; experiment: Antiviral activity against HIV1 isolate 5512 with M36I/M and V82T mutation in CBMCs; in short: as §2

CC(C)CN(C[C@@H](O)[C@H](Cc1ccccc1)NC(=O)O[C@H]1CCOC1)S(=O)(=O)c1ccc(N)cc1 [AMPRENAVIR]
IC50 [1]: 440 nM | IC50 [2]: 528 nM | IC50 [3]: 965 nM | IC50 [4]: 98 nM | IC50 [5]: > 10000 nM | IC50 [6]: > 10000 nM | IC50 [7]: > 10000 nM | IC50 [8]: > 10000 nM | IC50 [9]: > 10000 nM | IC50 [10]: 26 nM | IC50 [11]: 116 nM | IC50 [12]: 19 nM | IC50 [13]: 3 nM

CC(C)(C)NC(=O)[C@@H]1CN(Cc2cccnc2)CCN1C[C@@H](O)C[C@@H](Cc1ccccc1)C(=O)N[C@H]1c2ccccc2C[C@H]1O [INDINAVIR]
IC50 [1]: 16 nM | IC50 [2]: 64 nM | IC50 [3]: 544 nM | IC50 [4]: 143 nM | IC50 [5]: 72 nM | IC50 [6]: 236 nM | IC50 [7]: 1110 nM | IC50 [8]: 388 nM | IC50 [9]: 825 nM | IC50 [10]: 27 nM | IC50 [11]: 45 nM | IC50 [12]: 25 nM | IC50 [13]: 14 nM

Cc1cccc(C)c1OCC(=O)N[C@@H](Cc1ccccc1)[C@@H](O)C[C@H](Cc1ccccc1)NC(=O)[C@H](C(C)C)N1CCCNC1=O [LOPINAVIR]
IC50 [1]: 4 nM | IC50 [2]: 75 nM | IC50 [3]: 145 nM | IC50 [4]: 496 nM | IC50 [5]: 203 nM | IC50 [6]: 481 nM | IC50 [7]: 524 nM | IC50 [8]: 375 nM | IC50 [9]: 414 nM | IC50 [10]: 2 nM | IC50 [11]: 1 nM | IC50 [13]: 7 nM

Cc1c(O)cccc1C(=O)N[C@@H](CSc1ccccc1)[C@H](O)CN1C[C@H]2CCCC[C@H]2C[C@H]1C(=O)NC(C)(C)C [NELFINAVIR]
IC50 [1]: 64 nM | IC50 [2]: 106 nM | IC50 [3]: 244 nM | IC50 [4]: 961 nM | IC50 [5]: 132 nM | IC50 [6]: 624 nM | IC50 [7]: 2560 nM | IC50 [8]: 1750 nM | IC50 [9]: 2240 nM | IC50 [10]: 14 nM | IC50 [11]: 31 nM | IC50 [12]: 677 nM | IC50 [13]: 10 nM

CCC[C@@]1(CCc2ccccc2)CC(O)=C([C@H](CC)c2cccc(NS(=O)(=O)c3ccc(C(F)(F)F)cn3)c2)C(=O)O1 [TIPRANAVIR]
IC50 [1]: 160 nM | IC50 [2]: 4440 nM | IC50 [3]: 306 nM | IC50 [4]: 524 nM | IC50 [5]: 316 nM | IC50 [6]: 1110 nM | IC50 [7]: 145 nM | IC50 [8]: 2030 nM | IC50 [9]: 2910 nM | IC50 [10]: 92 nM | IC50 [11]: 42 nM | IC50 [12]: 1 nM | IC50 [13]: 192 nM

— ChEMBL document CHEMBL1142192, “Natural polymorphisms in the human immunodeficiency virus type 2 protease can accelerate time to development of resistance to protease inhibitors” (Antimicrob Agents Chemother, 2007)
